Experimental data: ChEMBL document CHEMBL1795270, “Synthesis and biological evaluation of a novel human stem/progenitor cells proliferation activator: 4-(4-(5-mercapto-1,3,4-oxadiazol-2-yl)phenyl) thiosemicarbazide (Stemazole)” (Eur J Med Chem, 2011)
Each block holds one compound with its values, some of them ahead of it. Activity calls are given as the source filed them. The rule behind the calls is not given here.

Assays:
[1] = Solubility of the compound in DMSO; type: physicochemical
[2] = Induction of human HSC proliferation after 4 days by luminescent cell viability assay; type: functional
How it was run: (§1)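 Sixth-passage HSCs (kept as neurospheres in DMEM/F12 with bFGF, EGF, B27) plated at 1×10^3 cells/well in basic medium, left 24 h, then given serial dilutions for 4 days. DMSO as negative control, bFGF as positive control. Read-out by CellTiter-Glo: reagent added to the cells, 10 min at ambient temperature, then luminescence read. Values relative to DMSO (100%). At least triplicate, repeated three times, mean ± SD.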

[3] = Cytotoxicity against human HSC after 4 days at 100 uM by luminescent cell viability assay; details: 96 h; how it was run: as §1
[4] = Inhibition of human HSC proliferation after 4 days by luminescent cell viability assay; details: 96 h; how it was run: as §1
Homo sapiens [5] = species on record: Homo sapiens; assay: Induction of human HSC proliferation assessed as fold increase after 6 days by direct phase contrast microscopy; type: functional
How it was run: (§2)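 HSCs kept serum-free without bFGF, seeded at 1×10^3 cells/well, then given a range of concentrations for 2, 4 and 6 days. Read at each time point by phase-contrast imaging, cell counting (three pictures per group, haemocytometer) and CellTiter-Glo luminescence. DMSO as negative control, bFGF as positive control. Mean ± SD.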

Homo sapiens [6] = species on record: Homo sapiens; assay: Induction of human PSC proliferation after 4 days by luminescent cell viability assay; type: functional
How it was run: (§3)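 Sixth-passage PSCs (expanded in DMEM/F12, 7.33 mM glucose, with 10% FBS and 20 ng/mL bFGF) plated at 1×10^3 cells/well in basic medium, left 24 h, then treated for 4 days. DMSO as negative control. Viability read by CellTiter-Glo luminescence after 10 min at ambient temperature. At least triplicate, repeated three times, mean ± SD.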

[7] = Cytotoxicity against human HSC assessed as axonal growth or adipose drop appearance 13.8 to 40.2 uM up to 6 days by phase contrast microscopy; details: 144 h
How it was run: (§4)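 Phase-contrast microscope images of HSCs treated with various concentrations, DMSO or bFGF, taken at 2, 4 and 6 days. Scored by morphology, including signs of differentiation such as axonal growth or adipose drop appearance.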

[8] = Cytotoxicity against human HSC assessed as morphological changes 13.8 to 40.2 uM up to 6 days by phase contrast microscopy; details: 144 h; how it was run: as §4
Homo sapiens [9] = species on record: Homo sapiens; assay: Induction of human HSC proliferation under serum free condition after 4 days by cell counting and luminescent cell viability assay; type: functional; how it was run: as §2
Homo sapiens [10] = species on record: Homo sapiens; assay: Induction of human HSC proliferation under serum free condition at 5 to 40 uM by cell counting and luminescent cell viability assay; type: functional; details: TDE = time-dependent effect; how it was run: as §2
Homo sapiens [11] = species on record: Homo sapiens; assay: Induction of human CSC proliferation after 4 days by luminescent cell viability assay; type: functional
How it was run: as §3, with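 “Third-passage CSCs (maintained” for “Sixth-passage PSCs (expanded”, “IMDM” for “DMEM/F12, 7.33 mM glucose,”, “2-mercaptoethanol)” for “20 ng/mL bFGF)”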

[12] = Induction of human HSC proliferation assessed as population doubling time at 41.6 uM by cell counting and luminescent cell viability assay (reference value: 73.6 hrs); type: functional
[13] = Homo sapiens, 96 h, read-out: EC50

Compound: S=C(NNCc1ccccc1)Nc1ccc(-c2nnc(S)o2)cc1
solubility [1]: soluble | EC50 [2]: Not Active

Compound: NNC(=S)Nc1ccc(-c2nnc(S)o2)cc1Br
solubility [1]: soluble | Activity [3]: Toxic | EC50 [2, 13]: 10 µM

Compound: NNC(=S)Nc1ccc(-c2nnc(S)o2)cc1 [STEMAZOLE]
fold change (FC) (Homo sapiens [5]): 3 | Activity (Homo sapiens [6]): Active | Activity [7]: Non-toxic | Activity [8]: Non-toxic | Activity (Homo sapiens [9]): Dose-dependent effect | solubility [1]: soluble | Activity (Homo sapiens [10]): tde | Activity (Homo sapiens [11]): Active | Time [12]: 48.5 h | Activity [3]: Non-toxic | EC50 [2, 13]: 7.5 µM

More lines, main results first:

solubility [1]: soluble
Compound: CNNC(=S)Nc1ccc(-c2nnc(S)o2)cc1

solubility [1]: soluble
Compound: S=C(NNc1ccccc1)Nc1ccc(-c2nnc(S)o2)cc1
IC50 [4]: 8.3 µM

solubility [1]: soluble
Compound: S=C(NNc1ccc(Cl)cc1)Nc1ccc(-c2nnc(S)o2)cc1
IC50 [4]: 3.2 µM

solubility [1]: soluble
Compound: COc1ccc(NNC(=S)Nc2ccc(-c3nnc(S)o3)cc2)cc1
IC50 [4]: 42.7 µM
